Experimental data from ChEMBL document CHEMBL2146359, “HCV NS5A replication complex inhibitors. Part 2: investigation of stilbene prolinamides” (Bioorg Med Chem Lett, 2012).
≈ marks a conversion by molar mass, not a printed value.

Legend:
Hepatitis C virus = assay: Antiviral activity against HCV genotype 1b infected in human Huh7 cells assessed as inhibition of viral replication by FRET assay; type: functional, organism-based, Hepacivirus hominis; conditions: Huh-7
In short: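 Replicon potency values are the means of at least two experiments.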

[1] = Cytotoxicity against human HuH7 cells after 72 hrs by Alamar Blue assay; type: cell-based; conditions: Huh-7 cells
[2] = test system: Bovine viral diarrhea virus 1; assay: Antiviral activity against BVDV1; type: functional, organism-based; conditions: Bovine viral diarrhea virus isolates and strains
[3] = Metabolic stability in rat liver microsomes assessed as compound remaining after 10 mins; type: ADME, Microsome; conditions: read-out: Stability
[4] = Solubility of the compound; type: physicochemical
[5] = Oral bioavailability in rat at 1.8 mg/kg; type: ADME, organism-based; conditions: in vivo
[6] = Half life in rat at 1.8 mg/kg, po and iv; type: ADME, organism-based; parameters: dose 1.8 mg/kg, route oral; conditions: in vivo
Rattus norvegicus [7] = assay: Volume of distribution at steady state in rat at 1.8 mg/kg, po and iv; type: ADME, organism-based; parameters: dose 1.8 mg/kg, route oral; conditions: in vivo
[8] = Cmax in rat at 1.8 mg/kg, po and iv; type: ADME, organism-based; parameters: dose 1.8 mg/kg, route oral; conditions: in vivo
[9] = AUC in rat at 1.8 mg/kg, po; type: ADME, organism-based; parameters: dose 1.8 mg/kg, route oral; conditions: plasma
[10] = AUC in rat at 1.8 mg/kg, iv; type: ADME, organism-based; parameters: dose 1.8 mg/kg, route intravenous; conditions: plasma
[11] = Permeability across human Caco2 cells; type: ADME, cell-based; conditions: Caco-2, read-out: permeability
[12] = Half life in rat at 2.5 mg/kg, po and iv; type: ADME, organism-based; parameters: dose 2.5 mg/kg, route oral; conditions: in vivo
Rattus norvegicus [13] = assay: Volume of distribution at steady state in rat at 2.5 mg/kg, po and iv; type: ADME, organism-based; parameters: dose 2.5 mg/kg, route oral; conditions: in vivo
Rattus norvegicus [14] = assay: AUC in rat at 2.5 mg/kg, iv; type: ADME, organism-based, Plasma; parameters: dose 2.5 mg/kg, route intravenous; conditions: in vivo
[15] = Half life in rat at 1.6 mg/kg, po and iv; type: ADME, organism-based; parameters: dose 1.6 mg/kg, route oral; conditions: in vivo
Rattus norvegicus [16] = assay: Volume of distribution at steady state in rat at 1.6 mg/kg, po and iv; type: ADME, organism-based; parameters: dose 1.6 mg/kg, route oral; conditions: in vivo
[17] = AUC in rat at 1.6 mg/kg, iv; type: ADME, organism-based; parameters: dose 1.6 mg/kg, route intravenous; conditions: plasma
[18] = Oral bioavailability in rat at 2.8 mg/kg; type: ADME, organism-based; conditions: in vivo
[19] = Half life in rat at 2.8 mg/kg, po and iv; type: ADME, organism-based; parameters: dose 2.8 mg/kg, route oral; conditions: in vivo
Rattus norvegicus [20] = assay: Volume of distribution at steady state in rat at 2.8 mg/kg, po and iv; type: ADME, organism-based; parameters: dose 2.8 mg/kg, route oral; conditions: in vivo
[21] = Cmax in rat at 2.8 mg/kg, po and iv; type: ADME, organism-based; parameters: dose 2.8 mg/kg, route oral; conditions: in vivo
[22] = AUC in rat at 2.8 mg/kg, po; type: ADME, organism-based; parameters: dose 2.8 mg/kg, route oral; conditions: plasma
[23] = AUC in rat at 2.8 mg/kg, iv; type: ADME, organism-based; parameters: dose 2.8 mg/kg, route intravenous; conditions: plasma

## O=C(Nc1ccc(/C=C/c2ccc(NC(=O)[C@@H]3CCCN3C(=O)OCc3ccccc3)cc2)cc1)[C@@H]1CCCN1C(=O)OCc1ccccc1
Hepatitis C virus
  EC50: 0.00897 µM
[1]
  CC50 at 72 h: > 10 µM
[2]
  EC50: > 10 µM
[3]
  remaining at 10 min: 77%
[4]
  solubility: < 1 µg/mL
[5]
  bioavailability: 2%
[6]
  half-life: 4.6 h
Rattus norvegicus [7]
  Vdss: 4.3 L/kg
[8]
  Cmax: 4 ng/mL
[9]
  AUC: 37 ng·h/mL
[10]
  AUC: 1620 ng·h/mL

## CC(=O)N1CCC[C@H]1C(=O)Nc1ccc(/C=C/c2ccc(NC(=O)[C@@H]3CCCN3C(=O)Cc3ccccc3)cc2)cc1
Hepatitis C virus
  EC50: 0.0015 µM
[1]
  CC50 at 72 h: > 10 µM
[2]
  EC50: > 10 µM
[3]
  remaining at 10 min: 82%
[11]
  Papp: < 1.5 ×10⁻⁶ cm/s
[12]
  half-life: 5.2 h
Rattus norvegicus [13]
  Vdss: 1.2 L/kg
Rattus norvegicus [14]
  AUC: 101535 ng·h/mL

## O=C(Nc1ccc(/C=C/c2ccc(NC(=O)[C@@H]3C[C@@H](O)CN3C(=O)OCc3ccccc3)cc2)cc1)[C@@H]1C[C@@H](O)CN1C(=O)OCc1ccccc1
Hepatitis C virus
  EC50: 0.0289 µM
[1]
  CC50 at 72 h: > 10 µM
[2]
  EC50: > 10 µM
[3]
  remaining at 10 min: 99%
[11]
  Papp: 3.5 ×10⁻⁶ cm/s
[15]
  half-life: 6.4 h
Rattus norvegicus [16]
  Vdss: 1 L/kg
[17]
  AUC: 2450 ng·h/mL

## O=C(Nc1ccc(/C=C/c2ccc(NC(=O)[C@@H]3CCCN3C(=O)Cc3cccnc3)cc2)cc1)[C@@H]1CCCN1C(=O)Cc1cccnc1
Hepatitis C virus
  EC50: 0.000784 µM
[1]
  CC50 at 72 h: > 10 µM
[2]
  EC50: > 10 µM
[3]
  remaining at 10 min: 88%
[4]
  solubility: 53 µg/mL (≈ 82.5 µM)
[11]
  Papp: 1.6 ×10⁻⁶ cm/s
[5]
  bioavailability: 10%
[6]
  half-life: 9.3 h
Rattus norvegicus [7]
  Vdss: 2.9 L/kg
[8]
  Cmax: 120 ng/mL
[9]
  AUC: 322 ng·h/mL
[10]
  AUC: 3080 ng·h/mL

## O=C(Nc1ccc(/C=C/c2ccc(NC(=O)[C@@H]3CCCN3C(=O)CC3CC3)cc2)cc1)[C@@H]1CCCN1C(=O)CC1CC1
Hepatitis C virus
  EC50: 0.062 µM
[1]
  CC50 at 72 h: > 10 µM
[2]
  EC50: > 10 µM
[3]
  remaining at 10 min: 84%
[4]
  solubility: 4.4 µg/mL (≈ 7.74 µM)
[11]
  Papp: 0.4 ×10⁻⁶ cm/s
[18]
  bioavailability: 64%
[19]
  half-life: 4.9 h
Rattus norvegicus [20]
  Vdss: 0.8 L/kg
[21]
  Cmax: 1500 ng/mL
[22]
  AUC: 11900 ng·h/mL
[23]
  AUC: 18500 ng·h/mL
